We go through 16 compounds from ChEMBL document CHEMBL1148339, “Synthesis, structure-activity relationships, and drug resistance of beta-d-3'-fluoro-2',3'-unsaturated nucleosides as anti-HIV Agents” (J Med Chem, 2004).

SMILES strings stand for the structures.

Data set [1] has as its system Vero. In words: Cytotoxicity against vero cell line. The conditions noted are these: Chlorocebus sabaeus. Type of data set: functional, cell-based. In outline: (§1)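 Log-phase Vero (African green monkey kidney) cells seeded 5 × 10³ cells/well with 10-fold serial compound dilutions, cultured 3 days at 37 °C, humidified 5% CO₂/air.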
The test system of data set [2] is CCRF-CEM. In words: Cytotoxicity against T-lymphoblastoid cell line (CEM). It counts as functional, cell-based. The conditions noted are these: Homo sapiens. In outline:
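CEM T-lymphoblastoid cells in log phase, seeded 2.5 × 10³ cells/well with 10-fold serial dilutions of compound, 4 days at 37 °C in humidified 5% CO₂/air.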

Data set [3] in a line: Cytotoxicity against human peripheral blood mononuclear cells (PBMC). It counts as functional, cell-based. A digest of the protocol:
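Uninfected PHA-stimulated human PBM cells from seronegative donors (Ficoll–Hypaque), 5 × 10⁴ cells/well, 10-fold serial compound dilutions, 5 days at 37 °C in 5% CO₂/air. MTT assay read at 570 nm; IC50 by median effect method.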

Data set [4] relates to Human immunodeficiency virus 1. In words: Effective concentration against HIV-1 in human peripheral blood mononuclear cells (PBMC). Type of data set: functional, organism-based. A digest of the protocol:
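PBM cells infected in bulk for 1 h with HIV-1 LAI (100 TCID50/1 × 10⁷ cells, flask, or 200 TCID50/6 × 10⁵ cells/well), then cultured 5 days at 37 °C with 10-fold compound dilutions in IL-2 medium. Supernatant virus pelleted; RT activity measured with poly(rA)·oligo(dT) and [³H]TTP, 2 h 37 °C. EC50/EC90 by median effect method.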

In data set [5] the test system is Human immunodeficiency virus 1. In words: Effective concentration against M184V HIV-1 virus in human peripheral blood mononuclear cells.
For data set [6], the system named is Human immunodeficiency virus 1. In words: Effective concentration against Wild Type HIV-1 virus in human peripheral blood mononuclear cells.
Data set [7] in a line: t1/2 (half life) period was determined. It counts as ADME.
The subject of data set [8] is Vero. In words: Cytotoxicity against Vero cell line. It counts as functional, cell-based. The conditions noted are these: Chlorocebus sabaeus. In outline:
as §1

Data set [9] concerns adenosine deaminase (ADA). In words: Ability to get deaminated by adenosine deaminase (ADA); Expressed as t1/2. It counts as ADME, Bos taurus. As to conditions: cattle. A digest of the protocol:
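Calf intestinal mucosa adenosine deaminase, 0.15 units, in phosphate buffer pH 7.4 at 25 °C; substrate at 20 μM. Deamination followed by UV absorbance at 265 nm, with substrate concentration derived from absorbance change over time to give half-life.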

The nature of data set [10]: t1/2 (half life) period was determined; No decomposition observed up to 7 days. Type of data set: ADME. As to conditions: 168 h.

One may read the IC50 as the midpoint of a concentration-inhibition curve. A low value points to inhibition by little substance. For orientation: EC50 means the concentration that produces a half-maximal response. Lower therefore signals higher potency in that assay. For the compound `Nc1ncnc2c1ncn2[C@@H]1C=C(F)[C@H](CO)O1`, the IC50 in data set [1], in data set [2] and in data set [3] was above 100 µM in each case. The EC50 in data set [4] was above 100 µM.
In general, half-life refers to how long it takes for the measured level to halve. The low end stands for fast loss, the high end for slow loss. For `Nc1ccn([C@H]2C=C(F)[C@@H](CO)O2)c(=O)n1`, the EC50 in [5] came to 19700 nM; in data set [6] it was 2300 nM; in data set [4], 2.3 µM. The half-life in [7] is 2880 min. Further, the half-inhibitory concentration (IC50) in [1], in [2] and in data set [3] was above 100 µM each time.
The compound `Nc1ccn([C@H]2C=C[C@@H](CO)O2)c(=O)n1` had a half-life in data set [7] of 60 min. The compound also had an IC50 in data set [3] of 65 µM. The compound further had an EC50 in [4] of 0.005 µM.
As to `OC[C@H]1O[C@@H](n2cnc3c(O)ncnc32)C=C1F`, the IC50 in [1] was above 100 µM; in data set [2], 77.7 µM; in data set [3] it was above 100 µM. In [4], this compound displayed an EC50 of 12.8 µM.
On to `Nc1nc(O)c2ncn([C@H]3C=C(F)[C@@H](CO)O3)c2n1`, for which the half-inhibitory concentration (IC50) is 75.5 µM in [1], above 100 µM in data set [2] and above 100 µM in [3]. In addition, in [4], the EC50 amounted to 44.9 µM.
In the case of `Cc1cn([C@H]2C=C(F)[C@@H](CO)O2)c(=O)[nH]c1=O`, the IC50 in data set [2], in [8] and in [3] was above 100 µM throughout. For the same compound, the EC50 in [4] is above 100 µM.
`Nc1ncnc2c1ncn2[C@H]1C=C[C@@H](CO)O1` had a half-life in data set [9] of 4460 min.
Regarding `O=c1ccn(C2C=C(F)C(CO)O2)c(=O)[nH]1` (stereo not given), the values for the IC50 in [1], in data set [2] and in data set [3] were 82.6 µM, above 100 µM and above 100 µM, respectively. The same compound returned an EC50 in data set [4] above 100 µM.
For `Nc1ncnc2c1ncn2[C@@H]1O[C@H](CO)C=C1F`, the half-life in [9] is 42 min.
On to `Nc1ncnc2c1ncn2[C@H]1C=C(F)[C@@H](CO)O1`, for which the IC50 in data set [1], in data set [2] and in [3] was above 100 µM in each case. This compound yielded a half-life in data set [9] of 56 min. The concentration for a half-maximal effect (EC50) in data set [4] came to 6.55 µM.
As to `Nc1ccn([C@@H]2O[C@H](CO)C=C2F)c(=O)n1`, the T1/2 result in [10] is reported as “Infinity”.
`Nc1nc(=O)n([C@H]2C=C(F)[C@@H](CO)O2)cc1F`: the IC50 in data set [1], in data set [2] and in data set [3] was above 100 µM throughout. In data set [4], the response was half-maximal at 9.29 µM (EC50).
As to `Nc1nc(=O)n([C@@H]2C=C(F)[C@H](CO)O2)cc1F`, the IC50 in data set [1], in [2] and in data set [3] was above 100 µM in each case. For the same compound, a half-maximal effect in data set [4] (EC50) was put at 0.018 µM.
For `Nc1ccn([C@@H]2C=C(F)[C@H](CO)O2)c(=O)n1`, the EC50 worked out at 2400 nM in [5], 89 nM in data set [6] and 0.089 µM in data set [4]. Also, the IC50 in [1] is above 100 µM; in data set [2], above 100 µM; in data set [3], 86.9 µM.
The compound `Nc1ncnc2c1ncn2[C@@H]1O[C@H](CO)[C@@H](O)[C@H]1O` [ADENOSINE] came in with a half-life in data set [9] of 0.5 min.
As to `Cc1cn([C@H]2C[C@H](N=[N+]=[N-])[C@@H](CO)O2)c(=O)[nH]c1=O` [ZIDOVUDINE], the EC50 amounted to 2.7 nM in data set [5] and 4.1 nM in data set [6].
